According to ChEMBL document CHEMBL1649122, “Abc1p is a multidrug efflux transporter that tips the balance in favor of innate azole resistance in Candida krusei” (2009):
Converted amounts (≈) assume the structure as drawn. The source made the active and inactive calls. The rule behind the calls is not given here.

What was measured:
Saccharomyces cerevisiae [1] = test: Antimicrobial activity against Saccharomyces cerevisiae isolate AD overexpressing Candida krusei ERG11C after 48 hrs by liquid microdilution assay; type: functional
How it was run: (§1)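 Liquid broth microdilution susceptibility assay in CSM medium at pH 7.0, which was also the medium used for the expression studies. Fungal strains were maintained in YPD. The S. cerevisiae test strains carry C. krusei ABC1 or fungal ERG11 alleles integrated at the chromosomal PDR5 locus.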

Saccharomyces cerevisiae [2] = test: Antimicrobial activity against Saccharomyces cerevisiae isolate ADdelta overexpressing Candida albicans ERG11A after 48 hrs by liquid microdilution assay; type: functional; how it was run: as §1
[3] = target: ATP binding cassette transporter Abc1p (Issatchenkia orientalis) (UniProt Q09GQ4); test: Inhibition of Candida krusei ABC1 expressed in Saccharomyces cerevisiae isolate ADdelta at 0.36 nM; conditions: Pichia kudriavzevii
How it was run: (§2)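 Agarose disk-diffusion test of S. cerevisiae AD overexpressing C. krusei Abc1p, with the parent AD strain as comparison. Cells were pregrown from YPD overnight into CSM to mid-log at 30°C. They were seeded at OD600 0.008 in CSM with 0.6% agarose, overlaid on CSM agar (pH 7.0). Paper disks carrying set nmol amounts of xenobiotic were applied, and plates were incubated at 30°C for 48 h before reading growth inhibition zones.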

Pichia kudriavzevii [4] = test: Antimicrobial activity against Candida krusei B2399 after 48 hrs by CLSI method; type: functional; conditions: B2399, 48 h
How it was run: (§3)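 Azole MICs were determined by the CLSI M27-A2 broth microdilution reference method. They were interpreted against the CLSI breakpoints. Strains were maintained in YPD medium (1% yeast extract, 2% peptone, 2% glucose).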

[5] = target: ATP binding cassette transporter Abc1p (Issatchenkia orientalis) (UniProt Q09GQ4); test: Inhibition of Candida krusei […] expressed in Saccharomyces cerevisiae isolate ADdelta assessed as fractional inhibitory concentration index at 2.5 ug/ml after 48 hrs by checkerboard susceptibility assay; conditions: Pichia kudriavzevii
How it was run: (§4)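 Checkerboard susceptibility assay combining the Abc1p inhibitor with FLC or ITC. MICs were determined at various inhibitor concentrations. The fractional inhibitory concentration index was calculated for each combination.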

Pichia kudriavzevii [6] = test: Antimicrobial activity against Candida krusei NZCDC 89.221 after 48 hrs by CLSI method; type: functional; how it was run: as §3
Saccharomyces cerevisiae [7] = test: Antimicrobial activity against Saccharomyces cerevisiae isolate ADdelta overexpressing Abc1p after 48 hrs by liquid microdilution assay; type: functional; how it was run: as §1
Pichia kudriavzevii [8] = test: Antimicrobial activity against Candida krusei NZCDC 89.102 after 48 hrs by CLSI method; type: functional; how it was run: as §3
Pichia kudriavzevii [9] = test: Antimicrobial activity against Candida krusei B2399 after 48 hrs by liquid microdilution assay; type: functional; conditions: B2399, 48 h; how it was run: as §1
Saccharomyces cerevisiae [10] = test: Fold resistant, ratio of MIC for Saccharomyces cerevisiae isolate ADdelta overexpressing Candida krusei ERG11C to MIC for Saccharomyces cerevisiae isolate ADdelta overexpressing Abc1p; type: functional
How it was run: (§5)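 Fold resistance is the ratio of azole MICs between S. cerevisiae overexpressing strains. The MICs were measured by liquid broth microdilution in CSM medium at pH 7.0. The ERG11 or ABC1 constructs are integrated at the PDR5 locus.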

Saccharomyces cerevisiae [11] = test: Antimicrobial activity against Saccharomyces cerevisiae isolate ADdelta overexpressing Candida krusei ERG11g after 48 hrs by liquid microdilution assay; type: functional; how it was run: as §1
Saccharomyces cerevisiae [12] = test: Fold resistant, ratio of MIC for Saccharomyces cerevisiae isolate ADdelta overexpressing Candida krusei ERG11g to MIC for Saccharomyces cerevisiae isolate ADdelta overexpressing Abc1p; type: functional; how it was run: as §5
Pichia kudriavzevii [13] = test: Antimicrobial activity against Candida krusei NZCDC 89.102 after 48 hrs by liquid microdilution assay; type: functional; conditions: NZCDC 89.102, 48 h; how it was run: as §1
Pichia kudriavzevii [14] = test: Antimicrobial activity against Candida krusei NZCDC 89.021 after 48 hrs by CLSI method; type: functional; conditions: NZCDC 89.021, 48 h; how it was run: as §3
Saccharomyces cerevisiae [15] = test: Fold resistant, ratio of MIC for Saccharomyces cerevisiae isolate ADdelta overexpressing Candida albicans ERG11A to MIC for Saccharomyces cerevisiae isolate ADdelta overexpressing Abc1p; type: functional; how it was run: as §5
Pichia kudriavzevii [16] = test: Antimicrobial activity against Candida krusei NZCDC 90.147 after 48 hrs by CLSI method; type: functional; how it was run: as §3
Pichia kudriavzevii [17] = test: Increase in ERG11 mRNA expression in Candida krusei B2399 at 2 times MIC concentration after 1 hr by hot-phenol extraction based Northern blotting; type: functional, organism-based
How it was run: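 Logarithmically grown C. krusei B2399 was exposed to azole for 60 min (2x MIC for VRC, MCZ and ITC; 1x MIC for FLC) alongside an untreated control. Total RNA was extracted with hot phenol, and 10 µg was run on 1.2% denaturing agarose. It was Northern blotted and probed with a radiolabeled ERG11 fragment. ACT1 mRNA served as internal control, with EtBr-stained rRNA showing loading.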

Pichia kudriavzevii [18] = test: Antimicrobial activity against Candida krusei NZCDC 89.221 after 48 hrs by liquid microdilution assay; type: functional; conditions: NZCDC 89.221, 48 h; how it was run: as §1
Pichia kudriavzevii [19] = test: Antimicrobial activity against Candida krusei IFO0011 after 48 hrs by CLSI method; type: functional; conditions: IFO0011, 48 h; how it was run: as §3
Saccharomyces cerevisiae [20] = test: Antimicrobial activity against Saccharomyces cerevisiae isolate ADdelta overexpressing Saccharomyces cerevisiae ERG11 after 48 hrs by liquid microdilution assay; type: functional; how it was run: as §1
Pichia kudriavzevii [21] = test: Antimicrobial activity against Candida krusei NZCDC 90.147 after 48 hrs by liquid microdilution assay; type: functional; conditions: NZCDC 90.147, 48 h; how it was run: as §1
Pichia kudriavzevii [22] = test: Antimicrobial activity against Candida krusei IFO0011 after 48 hrs by liquid microdilution assay; type: functional; conditions: IFO0011, 48 h; how it was run: as §1
Saccharomyces cerevisiae [23] = test: Fold resistant, ratio of MIC for Saccharomyces cerevisiae isolate ADdelta overexpressing Saccharomyces cerevisiae ERG11 to MIC for Saccharomyces cerevisiae isolate ADdelta overexpressing Abc1p; type: functional; how it was run: as §5
[24] = target: ATP binding cassette transporter Abc1p (Issatchenkia orientalis) (UniProt Q09GQ4); test: Inhibition of Candida krusei B2399 Abc1p assessed as fractional inhibitory concentration index at 2.5 ug/ml after 48 hrs by checkerboard susceptibility assay; conditions: Pichia kudriavzevii; how it was run: as §4
Pichia kudriavzevii [25] = test: Antimicrobial activity against Candida krusei NZCDC 89.021 after 48 hrs by liquid microdilution assay; type: functional; conditions: NZCDC 89.021, 48 h; how it was run: as §1
[26] = target: ATP binding cassette transporter Abc1p (Issatchenkia orientalis) (UniProt Q09GQ4); test: Inhibition of Candida krusei ABC1 expressed in Saccharomyces cerevisiae isolate ADdelta at 0.37 nM; conditions: Pichia kudriavzevii
[27] = target: ATP binding cassette transporter Abc1p (Issatchenkia orientalis) (UniProt Q09GQ4); test: Inhibition of Candida krusei ABC1 expressed in Saccharomyces cerevisiae isolate ADdelta at 8 nM; conditions: Pichia kudriavzevii
[28] = target: ATP binding cassette transporter Abc1p (Issatchenkia orientalis) (UniProt Q09GQ4); test: Inhibition of Candida krusei ABC1 expressed in Saccharomyces cerevisiae isolate ADdelta at 87 nM; conditions: Pichia kudriavzevii; how it was run: as §2
[29] = target: ATP binding cassette transporter Abc1p (Issatchenkia orientalis) (UniProt Q09GQ4); test: Inhibition of Candida krusei ABC1 expressed in Saccharomyces cerevisiae isolate ADdelta at 0.026 nM; conditions: Pichia kudriavzevii; how it was run: as §2
[30] = target: ATP binding cassette transporter Abc1p (Issatchenkia orientalis) (UniProt Q09GQ4); test: Inhibition of Candida krusei ABC1 expressed in Saccharomyces cerevisiae isolate ADdelta at 22 nM; conditions: Pichia kudriavzevii
[31] = target: ATP binding cassette transporter Abc1p (Issatchenkia orientalis) (UniProt Q09GQ4); test: Inhibition of Candida krusei ABC1 expressed in Saccharomyces cerevisiae isolate ADdelta at 19 nM; conditions: Pichia kudriavzevii; how it was run: as §2
[32] = target: ATP binding cassette transporter Abc1p (Issatchenkia orientalis) (UniProt Q09GQ4); test: Inhibition of Candida krusei IF011 Abc1p assessed as reduction of itraconazole MIC at 1 ug after 48 hrs by agarose diffusion assay; conditions: Pichia kudriavzevii
[33] = target: ATP binding cassette transporter Abc1p (Issatchenkia orientalis) (UniProt Q09GQ4); test: Inhibition of Candida krusei Abc1p expressed in Saccharomyces cerevisiae isolate AD assessed as reduction of itraconazole MIC at 1 ug after 48 hrs by agarose diffusion assay; conditions: Pichia kudriavzevii
[34] = target: ATP binding cassette transporter Abc1p (Issatchenkia orientalis) (UniProt Q09GQ4); test: Inhibition of Candida krusei B2399 Abc1p assessed as reduction of itraconazole MIC at 1 ug after 48 hrs by agarose diffusion assay; conditions: Pichia kudriavzevii

Compound: CCC(C)n1ncn(-c2ccc(N3CCN(c4ccc(OCC5COC(Cn6cncn6)(c6ccc(Cl)cc6Cl)O5)cc4)CC3)cc2)c1=O (centres undefined) [ITRACONAZOLE]
- MIC (Saccharomyces cerevisiae [1]): 0.063 µg/mL (≈ 0.0893 µM)
- MIC (Saccharomyces cerevisiae [2]): 0.125 µg/mL (≈ 0.177 µM)
- Activity [3]: inactive
- MIC (Pichia kudriavzevii [4]): 0.25 µg/mL (≈ 0.354 µM)
- fractional inhibitory concentration index (FICI) [5]: 0.104
- MIC (Pichia kudriavzevii [6]): 0.125 µg/mL (≈ 0.177 µM)
- MIC (Saccharomyces cerevisiae [7]): 0.031 µg/mL (≈ 0.0439 µM)
- MIC (Pichia kudriavzevii [8]): 0.25 µg/mL (≈ 0.354 µM)
- MIC (Pichia kudriavzevii [9]): 0.5 µg/mL (≈ 0.709 µM)
- ratio (Saccharomyces cerevisiae [10]): 2
- MIC (Saccharomyces cerevisiae [11]): 4 µg/mL (≈ 5.67 µM)
- ratio (Saccharomyces cerevisiae [12]): 128
- MIC (Pichia kudriavzevii [13]): 2 µg/mL (≈ 2.83 µM)
- MIC (Pichia kudriavzevii [14]): 0.25 µg/mL (≈ 0.354 µM)
- ratio (Saccharomyces cerevisiae [15]): 4
- MIC (Pichia kudriavzevii [16]): 0.25 µg/mL (≈ 0.354 µM)
- Activity (Pichia kudriavzevii [17]): Active
- MIC (Pichia kudriavzevii [18]): 1 µg/mL (≈ 1.42 µM)
- MIC (Pichia kudriavzevii [19]): 0.25 µg/mL (≈ 0.354 µM)
- MIC (Saccharomyces cerevisiae [20]): 0.25 µg/mL (≈ 0.354 µM)
- MIC (Pichia kudriavzevii [21]): 1 µg/mL (≈ 1.42 µM)
- MIC (Pichia kudriavzevii [22]): 1 µg/mL (≈ 1.42 µM)
- ratio (Saccharomyces cerevisiae [23]): 8
- fractional inhibitory concentration index (FICI) [24]: 0.298
- MIC (Pichia kudriavzevii [25]): 1 µg/mL (≈ 1.42 µM)

Compound: C[C@@H]1C[C@@H]([C@H](O)CC2CC(=O)NC(=O)C2)C(=O)[C@@H](C)C1
- Activity [26]: Active

Compound: CO[C@@H]1C[C@@H](C[C@H]2CC[C@H](C)[C@H]([C@@H](C)C(=O)O)O2)O[C@]2(O[C@](C)([C@H]3CC[C@@](C)([C@@H]4O[C@@H]([C@H]5O[C@@](O)(CO)[C@H](C)C[C@@H]5C)C[C@@H]4C)O3)C[C@H]2C)[C@@H]1C
- Activity [27]: Active

Compound: C[C@@H]1[C@H](O)[C@@H](C)/C=C/C=C/C=C/C=C/C=C/C=C/C=C/[C@H](O[C@@H]2O[C@H](C)[C@@H](O)[C@H](N)[C@@H]2O)C[C@@H]2O[C@](O)(C[C@@H](O)C[C@@H](O)[C@H](O)CC[C@@H](O)C[C@@H](O)CC(=O)O[C@H]1C)C[C@H](O)[C@H]2C(=O)O
- Activity [28]: inactive

Compound: Clc1ccc(COC(Cn2ccnc2)c2ccc(Cl)cc2Cl)c(Cl)c1 (centres undefined) [MICONAZOLE]
- MIC (Saccharomyces cerevisiae [1]): 0.125 µg/mL (≈ 0.3 µM)
- MIC (Saccharomyces cerevisiae [2]): 0.063 µg/mL (≈ 0.151 µM)
- Activity [29]: inactive
- MIC (Pichia kudriavzevii [4]): 4 µg/mL (≈ 9.61 µM)
- MIC (Pichia kudriavzevii [6]): 2 µg/mL (≈ 4.81 µM)
- MIC (Saccharomyces cerevisiae [7]): 0.0078 µg/mL (≈ 0.0187 µM)
- MIC (Pichia kudriavzevii [8]): 2 µg/mL (≈ 4.81 µM)
- MIC (Pichia kudriavzevii [9]): 2 µg/mL (≈ 4.81 µM)
- ratio (Saccharomyces cerevisiae [10]): 16
- MIC (Saccharomyces cerevisiae [11]): 0.5 µg/mL (≈ 1.2 µM)
- ratio (Saccharomyces cerevisiae [12]): 64
- MIC (Pichia kudriavzevii [13]): 4 µg/mL (≈ 9.61 µM)
- MIC (Pichia kudriavzevii [14]): 2 µg/mL (≈ 4.81 µM)
- ratio (Saccharomyces cerevisiae [15]): 8
- MIC (Pichia kudriavzevii [16]): 4 µg/mL (≈ 9.61 µM)
- Activity (Pichia kudriavzevii [17]): Active
- MIC (Pichia kudriavzevii [18]): 4 µg/mL (≈ 9.61 µM)
- MIC (Pichia kudriavzevii [19]): 4 µg/mL (≈ 9.61 µM)
- MIC (Saccharomyces cerevisiae [20]): 0.031 µg/mL (≈ 0.0745 µM)
- ratio (Saccharomyces cerevisiae [23]): 4
- MIC (Pichia kudriavzevii [25]): 4 µg/mL (≈ 9.61 µM)

Compound: NYSTATIN
- Activity [30]: inactive

Compound: Nc1nc(=O)[nH]cc1F
- Activity [31]: inactive

Compound: CC(C)=CC(=O)OCC1=C[C@H]2C(=O)O[C@H]3C[C@@H](C/C=C(\C)C[C@@H](C)/C=C/C=C4\CO[C@H]([C@@H]1O)[C@@]42O)O[C@@]1(CC[C@H](C)[C@@H](C)O1)C3
- Activity [32]: Active
- Activity [33]: Active
- Activity [34]: Active
